Data reported in ChEMBL document CHEMBL3865821, “Amino substituted benzimidazo[1,2-a]quinolines: Antiproliferative potency, 3D QSAR study and DNA binding properties” (Eur J Med Chem, 2016).
Each block holds one molecule with its values, some of them ahead of it. Active and inactive are the calls of the source. The calls are words filed in the database; no cut-off is given here.

Tests used:
[1] = Antiproliferative activity against human MCF7 cells after 72 hrs by MTT assay; format: functional, cell-based; settings: MCF7, 72 h
How it was run: (§1)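 Tumour cells were grown as monolayers in DMEM with 10 % FBS, 2 mM L-glutamine, penicillin and streptomycin at 37 °C under 5 % CO₂. Tenfold dilutions from 10^-8 to 10^-4 M were applied for 72 h, followed by MTT read at 570 nm. IC50 came from linear regression of percentage growth; at least two experiments, quadruplicate points.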

[2] = Antiproliferative activity against human H460 cells after 72 hrs by MTT assay; format: functional, cell-based; settings: NCI-H460, 72 h
How it was run: as §1, with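 “CO₂. They were seeded at 3×10^4 cells/mL (HCT 116, H460) or 5×10^4 cells/mL (MCF-7).” for “CO₂.”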

[3] = Binding affinity to duplex calf thymus DNA assessed as change in melting temperature at drug/DNA ratio of 0.5 by spectrophotometric analysis
How it was run: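 Calf-thymus DNA at 20 μM was heated with or without compound at 10 or 20 μM (drug/base-pair ratio 0.5 or 1) in BPE buffer (6 mM Na₂HPO₄, 2 mM NaH₂PO₄, 1 mM EDTA, pH 7.1). A260 was read every minute from 20 to 100 °C, rising 1 °C per min, and ΔTm was derived.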

[4] = Antiproliferative activity against human HCT116 cells after 72 hrs by MTT assay; format: functional, cell-based; settings: HCT-116, 72 h; how it was run: as §1
[5] = Antiproliferative activity against human shGFP-fused HMLE cells after 72 hrs by MTT assay; format: cell-based
How it was run: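 HMLE-shGFP cells were kept in a 1:1 mix of DMEM + 10 % FBS with insulin, hydrocortisone and HuMEC medium at 37 °C, 5 % CO₂. Agents were given as tenfold dilutions from 10^-8 to 10^-4 M for 72 h, then MTT absorbance was read at 570 nm. IC50 was interpolated by linear regression of percentage growth; at least two experiments, each point in quadruplicate.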

[6] = Binding affinity to 0.5 to 480 uM of duplex […] (unknown origin) at 0.5 to 540 uM by fluorescence spectroscopic analysis
How it was run: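 Fluorescent compounds at 10 μM in BPE buffer (pH 7.1) were measured with and without rising calf-thymus DNA. Emission was scanned from 400 to 700 nm. K_sv was taken as the slope of the Stern–Volmer plot F₀/F = 1 + K_sv[ct-DNA].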

[7] = Binding affinity to radiolabeled 265bp DNA (unknown origin) at 0.5 to 50 uM by DNase 1 footprinting analysis
[8] = Binding affinity to duplex calf thymus DNA assessed as change in melting temperature at drug/DNA ratio of 0.1 by spectrophotometric analysis
[9] = Binding affinity to duplex calf thymus DNA assessed as change in melting temperature at drug/DNA ratio of 0.05 by spectrophotometric analysis
[10] = test system: Escherichia coli; experiment: Binding affinity to negatively supercoiled pUC19 DNA assessed as DNA intercalation by measuring generation of positively supercoiled DNA up to 50 uM preincubated for 15 mins followed by human DNA topoisomerase 1 addition measured after 30 mins by agarose gel electrophoresis
How it was run: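 Supercoiled pUC19 plasmid was treated with human topoisomerase I, alone or with compound, and topoisomers were resolved by agarose gel electrophoresis. Poisoning, seen as nicked plasmid, was assessed on ethidium bromide-containing agarose gels at up to 100 μM compound.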

[11] = Binding affinity to duplex calf thymus DNA assessed as hypsochromic shift at 20 uM by UV/visible spectroscopic analysis
How it was run: (§2)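 Compound at 20 μM in BPE buffer (pH 7.1) was titrated with calf-thymus DNA at 1–140 μM in a 10 mm quartz cuvette. Spectra were recorded from 240 to 480 nm against a reference cuvette holding DNA at the same concentration.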

[12] = Binding affinity to duplex calf thymus DNA assessed as induction of negative circular dichroic signal at 1 to 60 uM by circular dichroism analysis
How it was run: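 Calf-thymus DNA at 50 μM was incubated in BPE buffer with or without compound at 1, 5, 10, 20, 30, 40, 50 and 60 μM. CD spectra were recorded from 480 to 230 nm in a 10 mm cell at 20 °C. The compound alone at 60 μM was checked for intrinsic CD.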

[13] = Binding affinity to duplex calf thymus DNA assessed as bathochromic shift at 20 uM by UV/visible spectroscopic analysis; how it was run: as §2

ΔTm [3]: 0.5 °C
Structure (SMILES): N#Cc1c(N2CCOCC2)c2ccc(N3CCOCC3)cc2n2c1nc1ccccc12
IC50 ([1]; read-out: IC50): 9 µM
IC50 ([1]; read-out: pIC50 (converted)): 8.99 µM
IC50 ([2]; read-out: IC50): 18 µM
IC50 ([2]; read-out: pIC50 (converted)): 18 µM
IC50 ([4]; read-out: IC50): 11 µM
IC50 ([4]; read-out: pIC50 (converted)): 11 µM

Structure (SMILES): CN1CCN(c2c(C#N)c3nc4ccccc4n3c3ccccc23)CC1
IC50 ([1]; read-out: IC50): 3 µM
IC50 ([1]; read-out: pIC50 (converted)): 3 µM
IC50 ([2]; read-out: IC50): 4 µM
IC50 ([2]; read-out: pIC50 (converted)): 4 µM
IC50 ([4]; read-out: IC50): 3 µM
IC50 ([4]; read-out: pIC50 (converted)): 3 µM

Structure (SMILES): COc1cccc2c1C(=O)c1c(O)c3c(c(O)c1C2=O)C[C@@](O)(C(=O)CO)C[C@@H]3O[C@H]1C[C@H](N)[C@H](O)[C@H](C)O1 [DOXORUBICIN]
IC50 [5]: 10 nM
IC50 ([2]; read-out: IC50): 0.03 µM

Structure (SMILES): CC(C)Nc1ccc2cc(C#N)c3nc4ccccc4n3c2c1
IC50 ([1]; read-out: IC50): 0.7 µM
IC50 ([1]; read-out: pIC50 (converted)): 0.7 µM
IC50 [5]: 1000 nM
IC50 ([2]; read-out: IC50): 2 µM
IC50 ([2]; read-out: pIC50 (converted)): 2 µM
IC50 ([4]; read-out: IC50): 0.8 µM
IC50 ([4]; read-out: pIC50 (converted)): 0.8 µM

Structure (SMILES): CC(C)CCNc1ccc2c(NCCC(C)C)c(C#N)c3nc4ccccc4n3c2c1
IC50 ([1]; read-out: IC50): 2 µM
IC50 ([1]; read-out: pIC50 (converted)): 2 µM
IC50 [5]: 6000 nM
IC50 ([2]; read-out: IC50): 5 µM
IC50 ([2]; read-out: pIC50 (converted)): 5 µM
IC50 ([4]; read-out: IC50): 6 µM
IC50 ([4]; read-out: pIC50 (converted)): 6 µM

Structure (SMILES): CC1CN(c2c(C#N)c3nc4ccccc4n3c3ccccc23)CC(C)N1 (configuration not stated)
IC50 ([1]; read-out: IC50): 6 µM
IC50 ([1]; read-out: pIC50 (converted)): 6 µM
IC50 [5]: 3000 nM
IC50 ([2]; read-out: IC50): 4 µM
IC50 ([2]; read-out: pIC50 (converted)): 4 µM
IC50 ([4]; read-out: IC50): 3 µM
IC50 ([4]; read-out: pIC50 (converted)): 3 µM

Activity [6]: Active
Activity [7]: Active
ΔTm [8]: 20.7 °C
ΔTm [9]: 2.1 °C
inhibition [10]: Active
Activity [11]: Active
Activity [12]: Active
Activity [13]: Active
Structure (SMILES): C[N+]1(C)CCN(c2ccc3c(N4CC[N+](C)(C)CC4)c(C#N)c4nc5ccccc5n4c3c2)CC1
IC50 ([1]; read-out: IC50): > 100 µM
IC50 ([1]; read-out: pIC50 (converted)): 500 µM
IC50 ([2]; read-out: IC50): > 100 µM
IC50 ([2]; read-out: pIC50 (converted)): 500 µM
IC50 ([4]; read-out: IC50): > 100 µM
IC50 ([4]; read-out: pIC50 (converted)): > 100 µM

Structure (SMILES): CC(C)CCNc1ccc2cc(C#N)c3nc4ccccc4n3c2c1
IC50 ([1]; read-out: IC50): 2 µM
IC50 ([1]; read-out: pIC50 (converted)): 2 µM
IC50 [5]: 3000 nM
IC50 ([2]; read-out: IC50): 4 µM
IC50 ([2]; read-out: pIC50 (converted)): 4 µM
IC50 ([4]; read-out: IC50): 3 µM
IC50 ([4]; read-out: pIC50 (converted)): 3 µM

Structure (SMILES): CCCCCN(CCCCC)c1ccc2c(N(CCCCC)CCCCC)c(C#N)c3nc4ccccc4n3c2c1
IC50 ([1]; read-out: IC50): > 100 µM
IC50 ([1]; read-out: pIC50 (converted)): > 100 µM
IC50 ([2]; read-out: IC50): > 100 µM
IC50 ([2]; read-out: pIC50 (converted)): 500 µM
IC50 ([4]; read-out: IC50): > 100 µM
IC50 ([4]; read-out: pIC50 (converted)): > 100 µM

ΔTm [3]: 0.7 °C
Structure (SMILES): N#Cc1c(N2CCCCC2)c2ccc(N3CCCCC3)cc2n2c1nc1ccccc12
IC50 ([1]; read-out: IC50): 10 µM
IC50 ([1]; read-out: pIC50 (converted)): 10 µM
IC50 ([2]; read-out: IC50): 15 µM
IC50 ([2]; read-out: pIC50 (converted)): 15 µM
IC50 ([4]; read-out: IC50): 11 µM
IC50 ([4]; read-out: pIC50 (converted)): 11 µM

Structure (SMILES): CN1CCN(c2ccc3c(N4CCN(C)CC4)c(C#N)c4nc5ccccc5n4c3c2)CC1
IC50 ([1]; read-out: IC50): 3 to 4 µM
IC50 ([1]; read-out: pIC50 (converted)): 3 µM
IC50 ([2]; read-out: IC50): 3 to 4 µM
IC50 ([2]; read-out: pIC50 (converted)): 4 µM
IC50 ([4]; read-out: IC50): 2 µM
IC50 ([4]; read-out: pIC50 (converted)): 2 µM

ΔTm [3]: 0 °C
Structure (SMILES): CC1CN(c2ccc3cc(C#N)c4nc5ccccc5n4c3c2)CC(C)N1 (configuration not stated)
IC50 ([1]; read-out: IC50): 0.6 µM
IC50 ([1]; read-out: pIC50 (converted)): 0.6 µM
IC50 [5]: 200 nM
IC50 ([2]; read-out: IC50): 0.5 µM
IC50 ([2]; read-out: pIC50 (converted)): 0.5 µM
IC50 ([4]; read-out: IC50): 0.3 µM
IC50 ([4]; read-out: pIC50 (converted)): 0.3 µM

Structure (SMILES): CCCCCCNc1ccc2cc(C#N)c3nc4ccccc4n3c2c1
IC50 ([1]; read-out: IC50): 5 µM
IC50 ([1]; read-out: pIC50 (converted)): 5 µM
IC50 ([2]; read-out: IC50): 5 µM
IC50 ([2]; read-out: pIC50 (converted)): 5 µM
IC50 ([4]; read-out: IC50): 5 µM
IC50 ([4]; read-out: pIC50 (converted)): 5 µM

ΔTm [3]: 0 °C
Structure (SMILES): CCCN(CCC)c1ccc2c(N(CCC)CCC)c(C#N)c3nc4ccccc4n3c2c1
IC50 ([1]; read-out: IC50): 21 µM
IC50 ([1]; read-out: pIC50 (converted)): 21 µM
IC50 ([2]; read-out: IC50): 29 µM
IC50 ([2]; read-out: pIC50 (converted)): 29 µM
IC50 ([4]; read-out: IC50): 14 µM
IC50 ([4]; read-out: pIC50 (converted)): 14 µM
